Bioassay records deposited in PubChem by several laboratories.
Only some compounds are listed: those with a hit (about 2.4% of all), similar ones and a draw of the others.
Arbovirus anti = antivirals against arbovirus infection, primary screen, cell-based, full library, 10K replicate subset | arbovirus infection cell-based antiviral screen | actives 0.37% (n = 200,000) | inhibition, % at 10 µM; in the data active = inhibition above about 30%
Rad51 HR inh = human RAD51 strand exchange inhibitors, primary screen, biochemical, fluorescence. hRad51 DNA strand exchange, fluorescence dequenching. inhibition, % at 10 µM. actives 0.085% (n = 200,000). AID 1385, 2008;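 active = inhibition above 40% at the single screening dose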;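 also: 0% = DMSO control wells and 100% = blanks with heterologous ssDNA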
Target sequence (Q06609 whole entry, looked up): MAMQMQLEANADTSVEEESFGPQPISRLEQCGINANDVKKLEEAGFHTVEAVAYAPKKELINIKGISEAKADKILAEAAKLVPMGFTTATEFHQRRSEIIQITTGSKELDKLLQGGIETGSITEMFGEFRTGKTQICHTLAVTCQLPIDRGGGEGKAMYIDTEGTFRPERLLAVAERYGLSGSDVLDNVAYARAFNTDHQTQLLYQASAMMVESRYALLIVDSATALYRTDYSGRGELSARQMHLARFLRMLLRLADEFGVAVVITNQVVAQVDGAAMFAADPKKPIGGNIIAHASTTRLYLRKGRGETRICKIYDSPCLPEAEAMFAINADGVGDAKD
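System: hRad51 filaments on single-stranded DNA; reagent: Fluorescein- and BHQ1-tagged 47-mer duplex; compound dosing: one concentration, 10 µM final; timing: filaments 15 min 37 °C, then compound 30 min; measured by: fluorescein emission 520 nm, excitation 485 nm; benchmarks: per-plate controls and blanks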
Yeast growth inh = growth inhibitors of yeast BB579 in restrictive medium, primary screen, yeast lifespan-shortening project, S. cerevisiae; AID 804, 2007; inhibition, % at 10 µM; OD615, 48 h; actives 0.51% (n = 140,000);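 active = inhibition above a set limit, 3 SD over the mean compound inhibition, cut at about 44% in these data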
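Material: Saccharomyces cerevisiae DeaD strain BB579, replicative lifespan model yeast; buffer or medium: CSMM-D restrictive synthetic medium containing dextrose (glucose); compound: 10 µM single dose, DMSO 0.25%; timing: 48 h compound exposure at 30 °C after 4 h preincubation; signal: turbidity as optical density at 615 nm; benchmarks: positive control amphotericin B 10 µg/mL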
Efa HMGR inh = inhibitors of E. faecalis class II HMGR, primary screen, biochemical, Enterococcus faecalis. purified E. faecalis HMGR, NADPH absorbance 340 nm kinetic. inhibition, % at 10 µM. actives 0.41% (n = 190,000). AID 1066, 2008;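 active = inhibition above a set limit, the median over all tested compounds plus 3 SD, cut at about 9.5% in these data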;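 also: enzyme runs in reverse so mevalonate oxidation gives rising NADPH absorbance; 0% = complete reaction with DMSO and 100% = background rate lacking mevalonate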
Measles CPE = compounds protecting cells from measles virus cytopathic effect, primary screen, measles RdRp inhibitor project, single point, MLSMR library, absorbance; Measles virus-infected cells, CPE protection; protection (pct of control), % at 4 µM; actives 1.5% (n = 140,000); in the data active = protection mostly above about 24%, no sharp cut-off; inactive = mostly below about 26%
Yeast life ext = compounds extending yeast replicative lifespan, primary screen, S. cerevisiae, OD615; S. cerevisiae growth with nicotinamide; deaD strain in restrictive glucose medium; inhibition of the nicotinamide effect, % at 10 µM; actives 0.68% (n = 130,000);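 active = inhibition above a set limit, placed 3 SD over the median of all compounds, cut at about 26% in these data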;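 also: 0% = nicotinamide-treated wells and 100% = cells grown without nicotinamide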
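Assay system: DeaD-strain S. cerevisiae. Medium: CSMM-D glucose medium, restrictive. Reagent: nicotinamide, 1.5 mM, co-present with compound. Compound: 10 µM single point, 0.25% DMSO. Schedule: culture preincubation 4 h, compound exposure 48 h, both 30 °C. Detection: absorbance at 615 nm.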
The depositor's hits bear a star.

For CC1CCCCN1C(=O)c1cc(-c2ccc(Cl)c(Cl)c2)on1 (configuration not stated) the results were Arbovirus anti -20, Yeast growth inh 3, Efa HMGR inh -1, Measles CPE 46* and Yeast life ext -8.
For CCCCCCC1C(C#N)=C(N)OC2=C1C(=O)CC(C)(C)C2 (configuration not stated) the results were Arbovirus anti 4, Rad51 HR inh 13, Yeast growth inh -19, Efa HMGR inh -6, Measles CPE 13 and Yeast life ext 40*.
Screening O=C(NCc1ccccc1)c1cc(-c2ccco2)on1 returned Arbovirus anti 2, Rad51 HR inh 0, Yeast growth inh 12, Efa HMGR inh 2, Measles CPE 2 and Yeast life ext -8.
For CC(C)Sc1nc(N)nc(-c2cccs2)c1C#N the results were Arbovirus anti -15, Rad51 HR inh -5, Yeast growth inh 76*, Efa HMGR inh -1, Measles CPE 9 and Yeast life ext -21.
Cc1cccc(-c2noc(CN(C(=O)c3ccc4c(c3)OCO4)C(C)C)n2)c1 was read as Arbovirus anti -15, Rad51 HR inh -7, Yeast growth inh -2, Efa HMGR inh 6, Measles CPE 46* and Yeast life ext -30.
Screening CC1CCCC(C)N1/N=C/c1ccc(C#N)cc1 (configuration not stated) returned Arbovirus anti -2, Rad51 HR inh 23 and Efa HMGR inh 2.
CC(C)N(CCNC(=O)c1oc(=O)c2ccccc2c1-c1ccccc1)Cc1ccco1 was read as Arbovirus anti -4, Rad51 HR inh 9 and Efa HMGR inh -1.
For CCOC(=O)c1[nH]c(=O)[nH]c1COC(=O)c1cc2ccccc2o1 the results were Arbovirus anti 3, Rad51 HR inh 1, Yeast growth inh -14, Efa HMGR inh -3, Measles CPE 40* and Yeast life ext -7.
`COc1cc(S(=O)(=O)n2cnc(C)c2)ccc1Br` gave Arbovirus anti -1, Rad51 HR inh -1 and Efa HMGR inh -12.
`Cc1cc(N)n2ncc(-c3ccc(Cl)cc3)c2n1` gave Arbovirus anti -3, Rad51 HR inh 6, Yeast growth inh -27, Efa HMGR inh 11*, Measles CPE 10 and Yeast life ext -26.
`Cc1cc(-c2ccc(Cl)s2)n[nH]1` gave Arbovirus anti -1, Yeast growth inh -55, Efa HMGR inh 5, Measles CPE 11 and Yeast life ext -18.
O=C(NC(=S)NCC1CCCO1)c1ccc(Cl)cc1 (configuration not stated) was read as Arbovirus anti -3, Rad51 HR inh 7, Yeast growth inh -4, Efa HMGR inh -4, Measles CPE 7 and Yeast life ext -9.
Nc1nc(Nc2ccccc2F)nc(N2CCOCC2)c1[N+](=O)[O-] was read as Rad51 HR inh 9.
Screening COc1ccc(NC(=O)CCn2nnc(-c3ccc(C)cc3)n2)cc1OC returned Arbovirus anti -11, Rad51 HR inh -2, Yeast growth inh -30, Efa HMGR inh -6 and Measles CPE 55*.
Screening Cc1nn(C)c(C)c1NC(=O)CSc1nc(-c2ccccc2Cl)nc2c1cnn2-c1ccccc1 returned Arbovirus anti -12, Rad51 HR inh -5, Yeast growth inh -70, Efa HMGR inh -1, Measles CPE 11 and Yeast life ext -6.
For Cc1ccc(S(=O)(=O)CCC(=O)OCC(=O)c2ccc(C)c(C)c2)cc1 the results were Arbovirus anti -1, Rad51 HR inh 10, Yeast growth inh -33, Efa HMGR inh 0, Measles CPE 30* and Yeast life ext 6.
For CCOC(=O)C1=NN(c2ccccc2)C(=O)/C1=C\c1ccc(N(C)C)cc1 the results were Arbovirus anti 4, Rad51 HR inh -1, Yeast growth inh -40, Efa HMGR inh -2, Measles CPE 8 and Yeast life ext 3.
`S=C(Nc1ccc2cn[nH]c2c1)Nc1ccccc1Cl` gave Arbovirus anti 1, Yeast growth inh -4, Efa HMGR inh -1, Measles CPE 8 and Yeast life ext 37*.
Cc1cccc(-n2ccnc2SCC(=O)Nc2cc(C)on2)c1 was read as Arbovirus anti 3, Rad51 HR inh -3, Yeast growth inh -14, Efa HMGR inh -2, Measles CPE 30* and Yeast life ext -10.
For O=C(O)COc1ccccc1/C=N/NC(=O)CSc1nnc(SCc2ccccc2)s1 the results were Rad51 HR inh 1.
Screening Cc1cc(NC(=O)CC(CN(C)S(=O)(=O)c2ccccc2)c2ccccc2)no1 (configuration not stated) returned Arbovirus anti 17, Rad51 HR inh 0, Yeast growth inh 3, Efa HMGR inh -8, Measles CPE 9 and Yeast life ext -6.
For COc1ccc(Cl)cc1NC(=S)NCCSc1ccc(C)cc1 the results were Arbovirus anti -37, Rad51 HR inh 3, Yeast growth inh 16, Efa HMGR inh 1, Measles CPE 3 and Yeast life ext -6.
Screening CCCC(=O)Nc1cc(OC)c(C(=O)OC)cc1Cl returned Arbovirus anti 2, Rad51 HR inh 1 and Efa HMGR inh 2.
For CC(C)(C)c1ccc(C(=O)NC(=S)NNC(=O)c2cccs2)cc1 the results were Arbovirus anti -36, Rad51 HR inh 5, Yeast growth inh 67*, Efa HMGR inh 1, Measles CPE 1 and Yeast life ext -5.
For COC(=O)c1ccccc1NC(=O)CSc1nnc(COc2cccc(OC)c2)n1C the results were Arbovirus anti 9, Rad51 HR inh 4, Yeast growth inh -35, Efa HMGR inh -8, Measles CPE 5 and Yeast life ext -18.
`COc1ccc(Cn2c(C)c(C)c(C#N)c2NC(=O)Nc2ccc(Cl)cc2)cc1` gave Arbovirus anti -5, Rad51 HR inh 0, Yeast growth inh -69, Efa HMGR inh 11*, Measles CPE 7 and Yeast life ext -10.
COc1ccc2c(C)nc(Nc3nc(C)c(C)c(=O)[nH]3)nc2c1 was read as Arbovirus anti -25, Rad51 HR inh -3, Yeast growth inh 59*, Efa HMGR inh 0, Measles CPE 1 and Yeast life ext -7.
Screening CCN1CC2([N+](=O)[O-])C=CC(=O)C([N+](=O)[O-])(C1)C2CC(=O)c1ccccc1 (configuration not stated) returned Arbovirus anti 8, Rad51 HR inh 2, Yeast growth inh -11, Efa HMGR inh -1, Measles CPE 27* and Yeast life ext -11.
